Source: ChEMBL document CHEMBL4270616, “Asymmetrical meta-methoxylated diarylpentanoids: Rational design, synthesis and anti-cancer evaluation in-vitro” (Eur J Med Chem, 2018)

Columns and labels:
SW-620 [1] = experiment: Cytotoxicity against human SW620 cells after 72 hrs by MTT assay; type: functional, cell-based; conditions: SW-620, 72 h
Method in brief: (§1)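 Tumour lines kept in DMEM with 10% FBS and 1% penicillin/streptomycin at 37°C, 5% CO2. Seeded at 1500-5000 cells/well by doubling time and size, 24 h, then compound in DMSO-containing medium (final DMSO 0.1%) for 72 h. MTT (5 mg/mL) 4 h at 37°C, DMSO solubilisation, absorbance at 570 nm.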

A549 [2] = experiment: Cytotoxicity against human A549 cells after 72 hrs by MTT assay; type: functional, cell-based; conditions: A549, 72 h; method in brief: as §1
[3] = Cytotoxicity against human EJ28 cells after 72 hrs by MTT assay; type: functional, cell-based; conditions: EJ-28, 72 h; method in brief: as §1
HT-1080 [4] = experiment: Cytotoxicity against human HT1080 cells after 72 hrs by MTT assay; type: functional, cell-based; conditions: HT-1080, 72 h; method in brief: as §1
MCF7 [5] = experiment: Cytotoxicity against human MCF7 cells after 72 hrs by MTT assay; type: functional, cell-based; conditions: MCF7, 72 h; method in brief: as §1
NHDF = experiment: Cytotoxicity against NHDF after 72 hrs by MTT assay; type: cell-based; conditions: Homo sapiens
Method in brief: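 NHDF grown in DMEM with 5% FBS at 37°C, 5% CO2. Seeded at 1500-5000 cells/well, 24 h, then compound added in DMSO-containing medium (final DMSO 0.1%) for 72 h. MTT (5 mg/mL in medium) added for 4 h at 37°C, formazan dissolved in DMSO, absorbance read at 570 nm.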

SW-620 [6] = experiment: Cytotoxicity against human SW620 cells assessed as inhibition of cell proliferation at 20 uM after 72 hrs by MTT assay relative to control; type: functional; conditions: SW-620, 72 h
Method in brief: (§2)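 Single-concentration screen at 20 μM with 72 h exposure in DMEM with 10% FBS, final DMSO 0.1%. Read-out was MTT (5 mg/mL, 4 h, 37°C), DMSO solubilisation and absorbance at 570 nm, expressed as percent inhibition. Lines reaching a threshold percentage went on to IC50 determination.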

A549 [7] = experiment: Cytotoxicity against human A549 cells assessed as inhibition of cell proliferation at 20 uM after 72 hrs by MTT assay relative to control; type: functional; conditions: A549, 72 h; method in brief: as §2
[8] = Cytotoxicity against human EJ28 cells assessed as inhibition of cell proliferation at 20 uM after 72 hrs by MTT assay relative to control; type: functional; conditions: EJ-28, 72 h; method in brief: as §2
HT-1080 [9] = experiment: Cytotoxicity against human HT1080 cells assessed as inhibition of cell proliferation at 20 uM after 72 hrs by MTT assay relative to control; type: functional; conditions: HT-1080, 72 h; method in brief: as §2
MCF7 [10] = experiment: Cytotoxicity against human MCF7 cells assessed as inhibition of cell proliferation at 20 uM after 72 hrs by MTT assay relative to control; type: functional; conditions: MCF7, 72 h; method in brief: as §2

Compound	IC50 (SW-620 [1]) [µM]	IC50 (A549 [2]) [µM]	IC50 [3] [µM]	IC50 (HT-1080 [4]) [µM]	IC50 (MCF7 [5]) [µM]	IC50 (NHDF) [µM]	inhibition at 20 µM (SW-620 [6]) [%]	inhibition at 20 µM (A549 [7]) [%]	inhibition at 20 µM [8] [%]	inhibition at 20 µM (HT-1080 [9]) [%]	inhibition at 20 µM (MCF7 [10]) [%]
COc1cccc(/C=C2\CCC/C(=C\c3ccc(O)c(O)c3)C2=O)c1OC	6.3	> 20	6.4	4.7	4.7	17.9	> 50	> 50	> 50	> 50	> 50
COc1ccc(/C=C2\CCC/C(=C\c3ccc(Br)cc3)C2=O)cc1OC	5.2	16	7.1	4.3	6.9	13.1	> 50	> 50	> 50	> 50	> 50
COc1ccc(/C=C2\CCC/C(=C\c3ccc(OC)c(OC)c3)C2=O)cc1	6.6	> 20	8.4	7.2	7.8	30.9	> 50	> 50	> 50	> 50	> 50
COc1ccc(/C=C2\CCC/C(=C\c3cc(Cl)cc(Cl)c3)C2=O)cc1OC	2.5	5.5	4.2	3	3.8	8.3	> 50	> 50	> 50	> 50	> 50
COc1ccc(/C=C2\CCC/C(=C\c3ccccc3Cl)C2=O)cc1OC	7.1	> 20	6.9	6.8	10.4	21.6	> 50	> 50	> 50	> 50	> 50
COc1ccc(/C=C2\CCC/C(=C\c3cccc(OC)c3OC)C2=O)cc1	13.6	> 20	16.8	16.3	18.6	43.5	> 50	> 50	> 50	> 50	> 50
COc1cccc(/C=C2\CCC/C(=C\c3ccc(Cl)cc3)C2=O)c1OC	11.1	> 20	11	11.1	10.3	18.6	> 50	> 50	> 50	> 50	> 50
COc1cc(/C=C2\CCC/C(=C\c3cccc(OC)c3OC)C2=O)cc(OC)c1	3.8	10.2	3.6	4.5	1.7	13.1	> 50	> 50	> 50	> 50	> 50
COc1cccc(/C=C2\CCC/C(=C\c3ccc(OC)c(OC)c3)C2=O)c1	3.7	6.7	4.2	4.6	4.6	11.6	> 50	> 50	> 50	> 50	> 50
COc1cccc(/C=C2\CCC/C(=C\c3ccc(O)c(Cl)c3)C2=O)c1OC	16.8	> 20	18.3	14.3	16.4	39.5	> 50	> 50	> 50	> 50	> 50
COc1ccc(/C=C2\CCC/C(=C\c3cccc(OC)c3OC)C2=O)c(OC)c1	> 20	> 20	> 20	> 20	> 20	> 50	> 50	> 50	> 50	> 50	> 50
COc1cccc(/C=C2\CCC/C(=C\c3cccc(OC)c3OC)C2=O)c1OC	8.3	11.4	8.4	6.1	5	31	> 50	> 50	> 50	> 50	> 50
COc1ccc(/C=C2\CCC/C(=C\c3ccc(Cl)cc3Cl)C2=O)cc1OC	10.3	> 20	12.4	10.5	16.2	> 50	> 50	> 50	> 50	> 50	> 50
COc1cccc(/C=C2\CCC/C(=C\c3cccc(Cl)c3Cl)C2=O)c1OC	16.3	> 20	18.1	19.3	> 20	> 50	> 50	> 50	> 50	> 50	> 50
COc1ccc(/C=C2\CCC/C(=C\c3cccc(Br)c3)C2=O)cc1OC	4.2	12.8	4.9	5.2	5.3	12.4	> 50	> 50	> 50	> 50	> 50
COc1cc(/C=C/C(=O)CC(=O)/C=C/c2ccc(O)c(OC)c2)ccc1O [CURCUMIN]	14	17.9	10.5	13.1	9.8	24.1					
COc1cc(/C=C2\CCC/C(=C\c3cccc(OC)c3OC)C2=O)ccc1O	8.6	> 20	10.6	5.9	11.6	14.3	> 50	> 50	> 50	> 50	> 50
COc1cccc(/C=C2\CCC/C(=C\c3ccccc3Cl)C2=O)c1OC	10.3	> 20	12	11.7	11.3	44.2	> 50	> 50	> 50	> 50	> 50
COc1ccc(/C=C2\CCC/C(=C\c3cccc(OC)c3OC)C2=O)cc1OC	6.4	14.4	6.6	6.4	6.5	14.9	> 50	> 50	> 50	> 50	> 50
COc1cc(/C=C2\CCC/C(=C\c3ccc(OC)c(OC)c3)C2=O)ccc1O	4.5	10.3	4.6	4.6	7.9	13.7	> 50	> 50	> 50	> 50	> 50
COc1ccccc1/C=C1\CCC/C(=C\c2ccc(OC)c(OC)c2)C1=O	7.8	> 20	8.1	8.1	8	18.1	> 50	> 50	> 50	> 50	> 50
COc1ccc(/C=C2\CCC/C(=C\c3ccc(O)c(O)c3)C2=O)cc1OC	10.5	> 20	12.1	4.2	14.4	25.2	> 50	> 50	> 50	> 50	> 50
COc1cccc(/C=C2\CCC/C(=C\c3cc(Cl)cc(Cl)c3)C2=O)c1OC	5.5	12.5	7.5	6.1	4.3	21.6	> 50	> 50	> 50	> 50	> 50
COc1ccc(/C=C2\CCC/C(=C\c3ccccc3Br)C2=O)cc1OC	5.3	> 20	7.4	8.4	9.5	21.8	> 50	> 50	> 50	> 50	> 50
